RORa activator: activators of human nuclear receptor RORA. AID 560. CHO-K1 Gal4-RORA LBD luciferase reporter, luminescence; percent increase over mock-subtracted basal signal. activation, % at 10 µM. 65,000 tested, 1.5% active. P35398;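 active means activation above the mean of all tested compounds plus 3 SD, cut at about 49% in these data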;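 further: 0% = DMSO-treated RORA cells and 100% = added signal equal to DMSO minus mock-transfected cells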
Target sequence (P35398 whole entry, looked up, the tested form may be a part): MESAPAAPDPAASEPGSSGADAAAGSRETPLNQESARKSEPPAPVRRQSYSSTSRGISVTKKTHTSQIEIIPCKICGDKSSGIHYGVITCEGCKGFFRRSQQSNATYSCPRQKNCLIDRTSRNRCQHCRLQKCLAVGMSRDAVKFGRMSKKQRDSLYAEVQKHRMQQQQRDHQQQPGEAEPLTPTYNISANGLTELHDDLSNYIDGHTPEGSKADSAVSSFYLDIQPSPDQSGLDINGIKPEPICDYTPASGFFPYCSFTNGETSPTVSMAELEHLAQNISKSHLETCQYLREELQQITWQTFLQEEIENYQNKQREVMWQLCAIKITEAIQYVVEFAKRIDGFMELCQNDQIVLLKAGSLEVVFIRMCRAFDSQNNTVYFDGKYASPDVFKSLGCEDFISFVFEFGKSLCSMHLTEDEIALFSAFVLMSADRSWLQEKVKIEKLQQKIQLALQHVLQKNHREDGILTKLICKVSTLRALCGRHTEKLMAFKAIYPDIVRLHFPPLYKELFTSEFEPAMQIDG
D1 mod: D1 dopamine receptor (human) allosteric modulation | P21728 | HEK293 D1, CRE-luciferase, dopamine EC30 potentiation; actives deviate in either direction | B-score at 10 µM | 58,000 tested, 5.9% active;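 active means luminescence count or its row- and column-corrected plate score outside the 99.7% band of the plate's sample wells, on either side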
SF1 activator: SF-1 (human) activation. Q13285. CHO-K1 Gal4-SF-1 LBD luciferase reporter; % increase over DMSO SF-1-specific signal. activation, % at 10 µM. 65,000 tested, 1.9% active. AID 522;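 active means activation above the mean activation of all tested compounds plus 3 SD, cut at about 50% in these data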
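Assay system – CHO-K1 cells with Gal4–hSF-1 LBD chimera plus Gal4-driven luciferase · Quantity – 4,000 cells per well · Times – compound added 1 h post-seeding, 20 h exposure at 37 °C, 5% CO2 · Measured by – luciferase light emission · Benchmarks – DMSO and mock-transfected background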
M1 antag: M1 muscarinic receptor (rat) antagonism; P08482; CHO-M1 cells, Fluo-4 calcium, ACh EC80 antagonist mode; hits give low values; B-score at 10 µM; 64,000 tested, 3.4% active; AID 628;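 active means calcium fluorescence response, raw or row-and-column corrected B-score, differing from the plate sample mean either way at a set confidence level, mostly lower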
mHtt clearance: compounds clearing mutant huntingtin protein; HeLa Exon1htt(103Q)mCFP, aggregate imaging; zero = plate's median compound well; inhibition, % at 1.5 µM; 47,000 tested, 0.42% active; AID 853;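 active means inhibition of aggregate fluorescence above about 70%, also judged a hit by eye on the cell image, limit read from the data, passing the limit was not always enough; inconclusive means no rule stated for this call; inactive means not judged a hit on image review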;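 further: cells exposed to compound for three days before fixation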
M1 agonist: agonists of M1 muscarinic receptor; 64,000 tested, 3% active; CHO-M1 cells, Fluo-4 calcium fluorescence, agonist mode; hits give high values; AID 626; B-score at 10 µM;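 active means fluorescence rise, raw or as B-score row- and column-corrected plate score, outside the 99.7% band of its plate's samples, either direction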
M1 agonist conf: rat M1 muscarinic agonism, confirmation; fluorescence change (max-min) at 10 µM; AID 1488; CHO-M1 cells, Fluo-4 calcium fluorescence, agonist mode; actives lie on both sides; 1,700 tested, 19% active; shares compounds with M1 agonist;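 active means fluorescence change differs from the solvent-only DMSO control mean at a set confidence level in both duplicate runs; inconclusive means differs from solvent-only control mean in just one of two runs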;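 further: an EC20 dose of acetylcholine follows compound addition during the same imaging run; raw fluorescence intensity difference in instrument units with no normalization to controls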
M4 agonist ctr: counter-screen for M1 agonists: activity at rat M4 receptor; 1,700 tested, 9% active; AID 1741; CHO M4/Gqi5 cells, Fluo-4 calcium fluorescence, agonist mode; actives lie on both sides; shares compounds with M1 agonist; fluorescence change (max-min) at 10 µM;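 active means fluorescence change differing from the plate's solvent-only control wells at 99.7% confidence in both duplicates, whether higher or lower; inconclusive means differs from solvent controls in only one of two duplicates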
* hit, by the source's call; ? = inconclusive; nt = not tested or not shown. Hits are enriched below; roughly 11% of the tested compounds scored in any of these assays.

SMILES | RORa activator | D1 mod | SF1 activator | M1 antag | mHtt clearance | M1 agonist | M1 agonist conf | M4 agonist ctr
CN(C)CCn1c(=O)n(Cc2ccco2)c(=O)c2c3c(sc21)CCCCC3 | nt | nt | nt | nt | 26 | nt | nt | nt
Cc1ccc(C(=O)NCC(=O)OCC(=O)c2c(N)n(C)c(=O)n(C)c2=O)s1 | -12 | 1.2 | 2 | 0.51 | nt | 1.6 | nt | nt
Cc1nn(-c2ccccc2)c(C)c1C(=O)OCC(=O)N1CC(=O)Nc2ccccc21 | 8 | -0.37 | -1 | 0.33 | -30 | -0.15 | nt | nt
CCOc1ccc(OCCOc2ncnc3ccccc23)cc1 | nt | nt | nt | nt | 33 | nt | nt | nt
CCn1c(=O)n(CC)c2cc(S(=O)(=O)N3CCc4ccccc43)ccc21 | -3 | -1 | -2 | 0.42 | nt | 2.6* | -6.5 | -35
N=c1c(C(=O)NCc2ccco2)cc2c(=O)n3ccccc3nc2n1CCc1ccccc1 | -18 | -3 | -8 | 0.5 | nt | 9.6* | 39 | 3.6
CN1CCN(CCCC(=O)c2ccc(F)cc2)CC1 | -26 | -1.6 | 23 | 2.4 | 15 | -0.44 | nt | nt
CCn1cc(C(=O)Nc2ccc3c(c2)OCCO3)c2cc(OC)c(OC)cc2c1=O | 9 | -0.91 | 6 | -0.0093 | nt | 4.1* | ? | -47
Cc1noc(C)c1COC(=O)c1cccc(S(=O)(=O)N2CCCCCC2)c1 | -25 | -1.1 | -32 | -2.2 | nt | 3.1* | -17 | -39
Cc1cc(N2CCN(S(=O)(=O)c3ccc(Cl)cc3)CC2)c2ccccc2n1 | nt | -3.1 | nt | -7.4* | 17 | 5.2* | -10 | -16
COc1ccc(NC(=O)COc2ccccc2C#N)c(S(=O)(=O)N2CCCCC2)c1 | -6 | -0.34 | 2 | -1.6 | nt | 4.4* | -16 | -26
Cc1cc(NC(=O)COC(=O)c2c(C)nn(-c3ccccc3)c2C)no1 | -6 | 0.24 | -9 | 0.35 | 20 | -0.0026 | nt | nt
CCc1ccccc1S(=O)(=O)Cc1ccc(C(=O)N2CCN(c3ccccc3OC)CC2)o1 | -18 | -2.4* | -13 | -0.28 | nt | 7.2* | -16 | ?
Cc1ccc2cc(CN(CC3CCCO3)C(=O)c3ccco3)c(=O)[nH]c2c1C (configuration not stated) | 2 | -0.69 | 15 | -0.0064 | nt | -1.6 | nt | nt
CC(=O)Nc1nc2ccccc2n1CCN1CCOCC1 | -8 | -0.77 | -18 | -0.48 | nt | 0.079 | nt | nt
CCOc1ccccc1NC1c2ccccc2C(=O)N1c1cccnc1 (configuration not stated) | -18 | 0.064 | 19 | -0.62 | 48 | -0.62 | nt | nt
N#Cc1ccc(COc2ccc(CCO)cc2-n2nc3ccccc3n2)cc1 | -17 | 1.3 | -5 | -0.62 | nt | 5.5* | 7 | -15
Cc1oc2nc(SCCCC(=O)NCCCO)nc(N)c2c1C | -10 | 0.99 | -5 | 0.73 | nt | 4.6* | ? | ?
O=C(CN1CCN(c2ccccc2)CC1)Nc1ccc(-n2cnnn2)cc1 | 3 | -0.39 | 8 | -0.44 | -71 | 51* | 1.1 | -36
CC(=O)Nc1nc2n(n1)C(c1ccc(F)cc1)C=C(c1ccccc1)N2 (configuration not stated) | 7 | 2 | -4 | -0.31 | 41 | 7.6* | 119* | 93*
Cc1noc(C)c1C(=O)OCC(=O)c1ccc[nH]1 | 18 | 0.36 | 14 | -1.2 | nt | -0.61 | nt | nt
CCOC(=O)C1CCN(C(=O)C2c3ccccc3C(=O)N(C)C2c2ccc(OC)cc2)CC1 (configuration not stated) | -5 | -0.7 | -11 | -0.71 | -72 | 10* | ? | -39
Cc1ccc(Cl)cc1N1CCN(C(=O)C2CCN(S(=O)(=O)c3c(C)nn(C)c3C)CC2)CC1 | -5 | -1.3 | -16 | -2.6* | nt | 8* | ? | -59
CN1CC=C2C(C#N)=C(N)C(C#N)(C#N)C(CCc3ccccc3)C2C1 (configuration not stated) | 4 | -2.6 | 8 | -1.1 | nt | 18* | 91* | 37
CCCN1CCN(C(=O)c2cccc3c2C(=O)N(CCOC)C3)CC1 | 2 | -0.81 | 0 | 1.1 | nt | 0.62 | nt | nt
SMILES | RORa activator | D1 mod | SF1 activator | M1 antag | mHtt clearance | M1 agonist | M1 agonist conf | M4 agonist ctr
CCC(C)(C)n1nnnc1C(c1cc2cc(C)cc(C)c2[nH]c1=O)N1CCN(Cc2ccc3c(c2)OCO3)CC1 (configuration not stated) | nt | nt | nt | nt | 54 | nt | nt | nt
CC(=O)c1c(C)n(CC(=O)NCc2ccc3c(c2)OCO3)c2ccccc12 | -9 | -1.7 | -5 | -0.49 | -39 | 3.4* | ? | -37
O=c1oc(-c2cccc(S(=O)(=O)N3CCOCC3)c2)nc2ccccc12 | -4 | -0.63 | 1 | 0.13 | nt | -0.13 | nt | nt
Cc1ccc(-n2nc(-c3cccnc3)cc2C(=O)N2CCOCC2)c(C)c1 | 2 | -0.079 | 2 | -0.3 | nt | 20* | ? | -26
Cn1cc(/C=N/n2cnc3scc(-c4ccccc4)c3c2=O)c2ccccc21 | 30 | -0.06 | -12 | -0.74 | nt | 0.64 | nt | nt
CC(=O)Nc1cc(C(=O)N2CCCC2)ccc1S(=O)(=O)c1ccc(Cl)cc1 | nt | nt | nt | nt | -6 | nt | nt | nt
O=C(C1CCN(Cc2cc(Cl)ccc2O)CC1)N1CCN(Cc2ccccc2)CC1 | 1 | -0.78 | 4 | 0.17 | nt | 5.6* | ? | -41
CC1Cc2ccccc2N1C(=O)CCn1c(=O)sc2ccccc21 (configuration not stated) | 0 | 0.28 | 24 | -0.0083 | nt | 2.1 | nt | nt
COc1ccc(OC)c2[nH]c(=O)c(CCNC(=O)c3cc4ccccc4o3)cc12 | -9 | 0.65 | -1 | -1.1 | nt | 2.5* | -6.8 | -22
COc1cccc(C(=O)Nc2nc3c(s2)CN(C)CC3)c1 | nt | nt | nt | nt | -18 | nt | nt | nt
COc1ccccc1NC(=O)c1ccc(Cl)c(S(=O)(=O)N2CCOCC2)c1 | -9 | 0.22 | -2 | 0.23 | nt | -2 | nt | nt
COc1nc(NCCc2ccc(OC)c(OC)c2)nc(OC)n1 | 0 | 2 | 4 | -0.57 | nt | 0 | nt | nt
COc1ccc(Oc2nccc(-c3ccccc3)c2C#N)cc1 | nt | nt | nt | nt | -32 | nt | nt | nt
CC(=O)NC1C(=O)N=C(SCc2ccccc2)NC1=O (configuration not stated) | nt | 0.0046 | nt | nt | -2 | nt | nt | nt
CC1=C(C(=O)NCc2ccccn2)C2(CCC(C)CC2)OC1=O (configuration not stated) | -19 | -0.34 | 1 | 0.013 | -29 | 0.018 | nt | nt
COc1ccc(-c2nc(-c3ccc(NC(=O)c4ccncc4)cc3)no2)cc1OC | 8 | -6.7* | -10 | -0.013 | nt | 3.8* | -21 | -8.7

High-throughput results from PubChem.
